Each block holds one compound with its values, some of them ahead of it. Calls of active or inactive are those of the source. No cut-off for these calls is given here.
Legend:
[1] = molecular target: Muscarinic acetylcholine receptor M2 (Homo sapiens) (UniProt P08172); assay: Displacement of [3H]UNSW-MK259 from human muscarinic acetylcholine receptor M2 expressed in CHOK9 cells at <100 uM after 3 hrs by liquid scintillation counting assay
[2] = molecular target: Muscarinic acetylcholine receptor M2 (Homo sapiens) (UniProt P08172); assay: Displacement of [3H]NMS from human muscarinic acetylcholine receptor M2 expressed in CHOK9 cells at <100 uM after 3 hrs by liquid scintillation counting assay
[3] = molecular target: T1, Muscarinic acetylcholine receptor M2 (Homo sapiens, UniProt P08172); assay: Displacement of [3H]UR-AP060 from human muscarinic acetylcholine receptor M2 expressed in CHOK9 cell homogenate after 3 hrs by liquid scintillation counting assay
T1 sequence (P08172 whole entry): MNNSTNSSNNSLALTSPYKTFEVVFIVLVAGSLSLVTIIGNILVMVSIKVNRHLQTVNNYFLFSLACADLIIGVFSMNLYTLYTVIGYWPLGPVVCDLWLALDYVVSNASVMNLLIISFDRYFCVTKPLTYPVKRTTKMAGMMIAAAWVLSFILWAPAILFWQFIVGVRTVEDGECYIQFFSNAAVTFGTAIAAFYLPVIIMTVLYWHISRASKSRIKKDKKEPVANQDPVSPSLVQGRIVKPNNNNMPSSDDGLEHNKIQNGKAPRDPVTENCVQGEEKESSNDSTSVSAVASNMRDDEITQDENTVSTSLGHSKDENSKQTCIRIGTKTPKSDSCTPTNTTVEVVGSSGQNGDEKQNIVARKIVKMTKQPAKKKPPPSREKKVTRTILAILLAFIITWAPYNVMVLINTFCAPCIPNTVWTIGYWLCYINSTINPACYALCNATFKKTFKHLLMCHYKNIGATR

[4] = molecular target: T1, Muscarinic acetylcholine receptor M2; assay: Displacement of [3H]Dimethyl-W84 from human muscarinic acetylcholine receptor M2 expressed in CHO cells after 2 hrs; type: cell-based
[5] = molecular target: T1, Muscarinic acetylcholine receptor M2; assay: Displacement of [3H]NMS from human muscarinic acetylcholine receptor M2 expressed in CHO cells after 2 hrs; type: cell-based
[6] = molecular target: T1, Muscarinic acetylcholine receptor M2; assay: Displacement of [3H]UNSW-MK259 from human muscarinic acetylcholine receptor M2 expressed in CHOK9 cells after 3 hrs by liquid scintillation counting assay; type: cell-based
[7] = molecular target: T2, Muscarinic acetylcholine receptor M2 (Homo sapiens) (UniProt P08172); assay: (§1) Binding affinity to human muscarinic acetylcholine receptor M2 expressed in live adherent CHOK9 cells after 2 hrs by liquid scintillation counting assay; type: cell-based; conditions: tested as the 3H-labelled form
T2 sequence (whole entry): T1 sequence (P08172 whole entry)
Procedure, shortened: (§2)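 Live adherent CHO-hM2 cells in L15 medium with 1% BSA, 23 ± 1 °C, 2 h incubation. Competition at 2 nM radioligand; additional 4, 8, 15 and 30 nM in W84 experiments. […] Saturation data fitted one-site; competition by four-parameter logistic fits; at least three experiments in triplicate.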

[8] = molecular target: T2, Muscarinic acetylcholine receptor M2 (Homo sapiens); assay: Binding affinity to human muscarinic acetylcholine receptor M2 expressed in live adherent CHOK9 cells at Kd in presence of 500-fold excess atropine after 2 hrs by liquid scintillation counting assay relative to control; type: cell-based; conditions: tested as the 3H-labelled form
Procedure, shortened: as §2

[9] = molecular target: T3, Muscarinic acetylcholine receptor M5 (Homo sapiens, UniProt P08912); assay: Displacement of [3H]NMS from human muscarinic acetylcholine receptor M5 expressed in CHOK9 cells after 3 hrs by liquid scintillation counting assay; type: cell-based
T3 sequence (P08912 whole entry): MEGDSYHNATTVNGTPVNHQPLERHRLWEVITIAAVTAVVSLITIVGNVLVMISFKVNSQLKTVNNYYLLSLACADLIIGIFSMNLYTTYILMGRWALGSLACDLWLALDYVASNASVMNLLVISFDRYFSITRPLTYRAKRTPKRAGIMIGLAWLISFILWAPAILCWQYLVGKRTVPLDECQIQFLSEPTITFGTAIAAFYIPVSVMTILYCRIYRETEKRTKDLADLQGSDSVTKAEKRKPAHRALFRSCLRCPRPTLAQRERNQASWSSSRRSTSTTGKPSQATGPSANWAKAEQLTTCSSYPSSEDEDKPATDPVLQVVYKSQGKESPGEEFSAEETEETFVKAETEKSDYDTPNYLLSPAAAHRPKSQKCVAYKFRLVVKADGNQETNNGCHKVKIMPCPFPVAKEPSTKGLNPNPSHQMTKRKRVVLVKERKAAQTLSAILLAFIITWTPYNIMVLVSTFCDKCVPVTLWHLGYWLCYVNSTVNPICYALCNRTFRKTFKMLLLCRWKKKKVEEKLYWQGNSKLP

[10] = molecular target: T4, Muscarinic acetylcholine receptor M4 (Homo sapiens, UniProt P08173); assay: Displacement of [3H]NMS from human muscarinic acetylcholine receptor M4 expressed in CHOK9 cells after 3 hrs by liquid scintillation counting assay; type: cell-based
T4 sequence (P08173 whole entry): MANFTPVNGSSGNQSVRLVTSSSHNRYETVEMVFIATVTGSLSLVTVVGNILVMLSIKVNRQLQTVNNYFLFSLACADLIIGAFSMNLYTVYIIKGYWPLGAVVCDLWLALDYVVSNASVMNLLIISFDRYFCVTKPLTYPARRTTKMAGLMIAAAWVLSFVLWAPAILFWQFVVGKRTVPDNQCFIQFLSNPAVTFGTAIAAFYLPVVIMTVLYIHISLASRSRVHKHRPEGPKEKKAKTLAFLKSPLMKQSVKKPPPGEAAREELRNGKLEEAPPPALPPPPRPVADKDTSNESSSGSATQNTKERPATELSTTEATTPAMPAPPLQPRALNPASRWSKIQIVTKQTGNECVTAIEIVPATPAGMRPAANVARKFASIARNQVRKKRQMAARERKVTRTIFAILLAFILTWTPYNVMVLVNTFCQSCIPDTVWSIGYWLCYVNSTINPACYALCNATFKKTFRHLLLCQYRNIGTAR

[11] = molecular target: Muscarinic acetylcholine receptor M3 (Homo sapiens, UniProt P20309); assay: Displacement of [3H]NMS from human muscarinic acetylcholine receptor M3 expressed in CHOK9 cells after 3 hrs by liquid scintillation counting assay; type: cell-based
Sequence of Muscarinic acetylcholine receptor M3 (P20309 whole entry): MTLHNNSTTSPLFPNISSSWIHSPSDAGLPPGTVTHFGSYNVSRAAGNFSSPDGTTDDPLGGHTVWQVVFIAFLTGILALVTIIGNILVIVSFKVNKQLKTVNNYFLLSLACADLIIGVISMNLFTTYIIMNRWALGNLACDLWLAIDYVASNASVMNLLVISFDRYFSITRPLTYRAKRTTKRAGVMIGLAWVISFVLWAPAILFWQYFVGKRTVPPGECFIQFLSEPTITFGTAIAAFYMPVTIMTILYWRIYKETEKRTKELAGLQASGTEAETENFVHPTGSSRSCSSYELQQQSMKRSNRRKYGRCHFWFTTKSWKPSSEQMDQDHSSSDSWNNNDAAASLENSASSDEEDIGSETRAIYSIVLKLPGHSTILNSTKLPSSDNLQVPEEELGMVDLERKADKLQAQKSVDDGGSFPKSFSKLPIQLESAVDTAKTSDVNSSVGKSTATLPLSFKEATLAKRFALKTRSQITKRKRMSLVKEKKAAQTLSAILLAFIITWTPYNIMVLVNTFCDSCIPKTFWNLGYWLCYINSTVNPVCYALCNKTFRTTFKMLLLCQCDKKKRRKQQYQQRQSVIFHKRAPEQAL

[12] = molecular target: T1, Muscarinic acetylcholine receptor M2; assay: Displacement of [3H]NMS from human muscarinic acetylcholine receptor M2 expressed in CHOK9 cells after 3 hrs by liquid scintillation counting assay; type: cell-based
[13] = molecular target: T2, Muscarinic acetylcholine receptor M2 (Homo sapiens); assay: Binding affinity to human muscarinic acetylcholine receptor M2 expressed in CHOK9 cell homogenates at Kd in presence of 500-fold excess atropine after 2 hrs by liquid scintillation counting assay relative to control; conditions: tested as the 3H-labelled form
Procedure, shortened: (§3)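 CHO-hM2 cell homogenates (25–30 μg protein/well) in L15 medium with 1% BSA, 23 ± 1 °C, 2 h with tritiated dimeric radioligand. Competition used 0.5 nM radioligand; additional 0.4, 1, 2 and 4 nM in W84 experiments. […] Four-parameter logistic fits; at least three experiments in triplicate.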

[14] = molecular target: T2, Muscarinic acetylcholine receptor M2 (Homo sapiens); assay: (§4) Binding affinity to human muscarinic acetylcholine receptor M2 expressed in CHOK9 cell homogenate after 2 hrs by liquid scintillation counting assay; conditions: tested as the 3H-labelled form
Procedure, shortened: as §3

[15] = Chemical stability of the compound in PBS buffer at pH 7.4 after 48 hrs by HPLC analysis; type: physicochemical; conditions: pH 7.4, 48 h
Procedure, shortened: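 Compound at 100 μM final (from 10 mM stock) in PBS pH 7.4 at 22 ± 1 °C; samples taken at 0, 24 and 48 h, mixed with acetonitrile/1% aq TFA 2:8, analysed by RP-HPLC at 220 nm.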

[16] = molecular target: T5, Muscarinic acetylcholine receptor M1 (Homo sapiens, UniProt P11229); assay: Displacement of [3H]NMS from human muscarinic acetylcholine receptor M1 expressed in CHOK9 cells after 3 hrs by liquid scintillation counting assay; type: cell-based
T5 sequence (P11229 whole entry): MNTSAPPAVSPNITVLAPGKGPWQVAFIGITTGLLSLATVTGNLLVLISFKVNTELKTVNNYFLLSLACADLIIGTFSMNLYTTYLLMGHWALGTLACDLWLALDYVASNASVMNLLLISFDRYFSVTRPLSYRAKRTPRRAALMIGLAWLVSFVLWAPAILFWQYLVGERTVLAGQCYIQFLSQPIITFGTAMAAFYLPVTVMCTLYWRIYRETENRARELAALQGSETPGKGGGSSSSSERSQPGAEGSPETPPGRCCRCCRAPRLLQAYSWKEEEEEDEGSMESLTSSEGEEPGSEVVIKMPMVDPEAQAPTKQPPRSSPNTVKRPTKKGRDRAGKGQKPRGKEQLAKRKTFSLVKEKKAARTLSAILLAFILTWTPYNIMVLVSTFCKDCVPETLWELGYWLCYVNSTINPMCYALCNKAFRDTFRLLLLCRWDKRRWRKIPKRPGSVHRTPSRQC

[17] = molecular target: T1, Muscarinic acetylcholine receptor M2; assay: as §1; type: cell-based
Procedure, shortened: as §2

[18] = molecular target: T4, Muscarinic acetylcholine receptor M4; assay: Binding affinity to human muscarinic acetylcholine receptor M4 expressed in CHOK9 cells after 2 hrs by liquid scintillation counting assay; type: cell-based
[19] = molecular target: T1, Muscarinic acetylcholine receptor M2; assay: Ratio of binding affinity to human muscarinic acetylcholine receptor M2 expressed in CHOK9 cells assessed as dissociation rate constant to binding affinity to human muscarinic acetylcholine receptor M2 expressed in CHOK9 cells assessed as association rate constant; type: cell-based
[20] = molecular target: T1, Muscarinic acetylcholine receptor M2; assay: Binding affinity to human muscarinic acetylcholine receptor M2 expressed in CHOK9 cell suspension after 2 hrs by liquid scintillation counting assay; conditions: read-out: Kd(app)
[21] = molecular target: T1, Muscarinic acetylcholine receptor M2; assay: as §4; conditions: read-out: Kd(app)
Procedure, shortened: as §3

[22] = molecular target: T1, Muscarinic acetylcholine receptor M2; assay: Binding affinity to human muscarinic acetylcholine receptor M2 expressed in live adherent CHOK9 cells assessed as saturation binding after 2 hrs by liquid scintillation counting assay

inhibition [1]: inactive
inhibition [2]: inactive
SMILES: CCC(=O)NCCNC(=O)CCc1c[nH]cn1

Ki [3]: 1070 nM
Kb ([3]; read-out: pA2 (converted)): 263 nM
Ki [4]: 31.6 nM
Ki [5]: 31.6 nM
Ki [6]: 39.8 nM
Kb ([6]; read-out: pA2 (converted)): 155 nM
SMILES: C[N+](C)(CCCCCC[N+](C)(C)CCCN1C(=O)c2ccccc2C1=O)CCCN1C(=O)c2ccccc2C1=O

Bmax (disintegrations/minute) [7]: 3800
Activity [8]: > 60%
Ki [9]: 77.6 nM
Ki [10]: 3.63 nM
Ki [11]: 200 nM
Ki ([12]; read-out: pKi (converted)): 0.708 nM
Activity [13]: < 15%
Bmax (disintegrations/minute) [14]: 4900
Stability [15]: Stable
Ki [16]: 7.08 nM
SMILES: CCC(=O)NC1CN(CCCCC2CCN(CC(=O)N3c4ccccc4NC(=O)c4ccccc43)CC2)CCN(CCCCC2CCN(CC(=O)N3c4ccccc4NC(=O)c4ccccc43)CC2)C1.O=C(O)C(F)(F)F.O=C(O)C(F)(F)F.O=C(O)C(F)(F)F.O=C(O)C(F)(F)F

Kd [17]: 0.91 nM
Kd [18]: 0.67 nM
Ki ([12]; read-out: Ki): 0.41 nM
Kd [19]: 0.2 nM
Kd [20]: 0.31 nM
Kd [21]: 0.22 to 0.24 nM
Kd [22]: 0.31 nM
SMILES: O=C(O)C(F)(F)F.O=C(O)C(F)(F)F.O=C(O)C(F)(F)F.O=C(O)C(F)(F)F.[3H]CC([3H])C(=O)NCc1cc(C(=O)NCCNC(=O)CCc2cn(CCCCC3CCN(CC(=O)N4c5ccccc5NC(=O)c5ccccc54)CC3)cn2)cc(C(=O)NCCNC(=O)CCc2cn(CCCCC3CCN(CC(=O)N4c5ccccc5NC(=O)c5ccccc54)CC3)cn2)c1 (stereo not given)

Source: ChEMBL document CHEMBL4049434, “Radiolabeled Dibenzodiazepinone-Type Antagonists Give Evidence of Dualsteric Binding at the M2 Muscarinic Acetylcholine Receptor” (J Med Chem, 2017)
